# PubChem BioAssay AID2434 (Vanderbilt High Throughput Screening Facility, 2010)
# Active and inactive are the calls of the source.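 Rule for the calls: active = an acetylcholine EC50 could be fitted from its dose curve with compound present at 10 µM; inactive = the rest.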
# Target: Muscarinic acetylcholine receptor M1 (Rattus norvegicus) (UniProt P08482)
# Test: M1 acetylcholine potency enhancement by modulators – cell-based, ACh fold-shift, calcium, CHO-K1, mechanism study (AID 2434)
# Settings: CHO-K1 rat M1, Fluo-4 calcium
# Method in brief: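 Also added: acetylcholine concentration-response curve, eight concentrations; material: rat M1-expressing CHO-K1 cells, Fluo-4 loaded; signal: Fluo-4 calcium signal; buffer or medium: HBSS assay buffer with HEPES and probenecid, pH 7.4; controls: vehicle acetylcholine curve and maximal acetylcholine response; schedule: dye loading 45–60 min at 37 °C, assay at 25 °C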
# Chain of Muscarinic acetylcholine receptor M1 (Rattus norvegicus) (P08482 whole entry, looked up): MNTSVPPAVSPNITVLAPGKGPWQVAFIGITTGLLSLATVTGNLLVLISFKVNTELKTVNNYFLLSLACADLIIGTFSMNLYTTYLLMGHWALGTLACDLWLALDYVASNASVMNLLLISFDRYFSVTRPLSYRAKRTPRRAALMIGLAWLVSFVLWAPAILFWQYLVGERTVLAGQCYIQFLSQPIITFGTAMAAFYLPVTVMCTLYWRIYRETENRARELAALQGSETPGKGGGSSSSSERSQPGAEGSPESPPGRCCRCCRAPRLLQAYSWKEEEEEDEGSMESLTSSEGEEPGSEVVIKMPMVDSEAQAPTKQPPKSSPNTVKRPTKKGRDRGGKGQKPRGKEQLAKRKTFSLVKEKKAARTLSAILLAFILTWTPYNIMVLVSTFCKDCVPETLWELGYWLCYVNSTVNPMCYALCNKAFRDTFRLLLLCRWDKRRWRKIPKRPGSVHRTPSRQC
row,SMILES,outcome
1,Cn1cc(-c2ccc(CN3C(=O)C(=O)c4ccccc43)c(F)c2)cn1,inactive
2,Cn1cc(-c2cc(F)c(CN3C(=O)C(=O)c4ccccc43)c(F)c2)cn1,inactive
3,Cc1cc(NC(=O)CS(=O)(=O)c2cn(Cc3cc(Br)ccc3F)c3ccccc23)no1,active
4,Cc1cc(NC(=O)CS(=O)(=O)c2cn(Cc3cccc(-c4cn[nH]c4)c3)c3cc(F)cc(F)c23)no1,active
